Converted amounts (≈) assume the structure as drawn.
What was measured:
Format in all cases: functional
[1] = system: Pseudomonas aeruginosa; experiment: Antimicrobial activity against Pseudomonas aeruginosa UFPEDA 39 at 300 ug/disk after 24 hrs by disk diffusion method; conditions: UFPEDA 39, 24 h, read-out: IZ
Procedure, shortened: (§1)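 Preliminary screen by disk diffusion. Paper disks (6 mm) holding 300 µg of compound were placed on agar plates inoculated with a standardized microbial suspension. DMSO-only disks served as negative controls. A mean inhibition zone below 7 mm was scored as no sensitivity. Values are means, n = 3.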

[2] = system: Staphylococcus; experiment: Antimicrobial activity against coagulase-negative Staphylococcus H.A.M. 278 isolate after 20 hrs by twofold serial dilution technique; conditions: H.A.M. 278, 20 h
Procedure, shortened: (§2)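 MIC was determined by twofold serial dilution. Bacteria were tested in plates at 10⁵ CFU/plate and read after 20 h. C. albicans was tested in tubes at 10³ CFU/tube and read after 48 h. All incubations were at 35 °C. Medium plus DMSO served as the negative control.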

[3] = system: Staphylococcus aureus; experiment: Antimicrobial activity against Staphylococcus aureus UFPEDA 01 after 20 hrs by twofold serial dilution technique; conditions: UFPEDA 01, 20 h
Procedure, shortened: (§3)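 Twofold serial dilution MIC in agar plates against Gram-positive strains and multidrug-resistant clinical isolates. Inoculum applied was 10⁵ CFU/plate. Plates with culture medium plus DMSO served as negative control. MIC was read after incubation at 35 °C for 20 h.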

[4] = system: Staphylococcus aureus; experiment: Antimicrobial activity against multidrug-resistant Staphylococcus aureus H.C. 20794 isolate after 20 hrs by twofold serial dilution technique; conditions: H.C. 20794, 20 h; procedure, shortened: as §3
[5] = system: HEp-2; experiment: Cytotoxicity against human Hep2 cells at 2.5 ug/mL after 72 hrs by MTT assay; conditions: HEp-2, 72 h, read-out: GI
Procedure, shortened: (§4)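 MTT antiproliferative assay. Cells were diluted to 10⁵ cells/mL in 96-well plates and preincubated for 24 h at 37 °C in humid 5% CO₂. Compounds or vincristine (reference) were then added. Formazan was dissolved and OD read at 540 nm, compared with medium-only control cells. Run in triplicate.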

[6] = system: Staphylococcus; experiment: Antimicrobial activity against coagulase-negative Staphylococcus H.A.M. 338 isolate after 20 hrs by twofold serial dilution technique; conditions: H.A.M. 338, 20 h; procedure, shortened: as §2
[7] = system: Mycolicibacterium smegmatis; experiment: Antimicrobial activity against Mycobacterium smegmatis UFPEDA 71 after 20 hrs by twofold serial dilution technique; conditions: UFPEDA 71, 20 h; procedure, shortened: as §2
[8] = system: NCI-H292; experiment: Cytotoxicity against human NCI-H292 cells at 2.5 ug/mL after 72 hrs by MTT assay; conditions: NCI-H292, 72 h, read-out: GI; procedure, shortened: as §4
[9] = system: Staphylococcus aureus; experiment: Antimicrobial activity against multidrug-resistant Staphylococcus aureus H.C. 20905 isolate after 20 hrs by twofold serial dilution technique; conditions: H.C. 20905, 20 h; procedure, shortened: as §3
[10] = system: Enterococcus faecalis; experiment: Antimicrobial activity against multidrug-resistant Enterococcus faecalis H.C. 24708 isolate after 20 hrs by twofold serial dilution technique; conditions: H.C. 24708, 20 h; procedure, shortened: as §3
[11] = system: NCI-H292; experiment: Cytotoxicity against human NCI-H292 cells at 5 ug/mL after 72 hrs by MTT assay; conditions: NCI-H292, 72 h, read-out: GI; procedure, shortened: as §4
[12] = system: Staphylococcus aureus; experiment: Antimicrobial activity against multidrug-resistant Staphylococcus aureus H.C. 20489 isolate after 20 hrs by twofold serial dilution technique; conditions: H.C. 20489, 20 h; procedure, shortened: as §3
[13] = system: Mycolicibacterium smegmatis; experiment: Antimicrobial activity against Mycobacterium smegmatis UFPEDA 71 at 300 ug/disk after 24 hrs by disk diffusion method; conditions: UFPEDA 71, 24 h, read-out: IZ; procedure, shortened: as §1
[14] = system: NCI-H292; experiment: Cytotoxicity against human NCI-H292 cells at 1.25 ug/mL after 72 hrs by MTT assay; conditions: NCI-H292, 72 h, read-out: GI; procedure, shortened: as §4
[15] = system: Staphylococcus aureus; experiment: Antimicrobial activity against multidrug-resistant Staphylococcus aureus H.C. 21141 isolate after 20 hrs by twofold serial dilution technique; conditions: H.C. 21141, 20 h; procedure, shortened: as §3
[16] = system: NCI-H292; experiment: Cytotoxicity against human NCI-H292 cells at 10 ug/mL after 72 hrs by MTT assay; conditions: NCI-H292, 72 h, read-out: GI; procedure, shortened: as §4
[17] = system: Bacillus subtilis; experiment: Antimicrobial activity against Bacillus subtilis UFPEDA 16 after 20 hrs by twofold serial dilution technique; conditions: UFPEDA 16, 20 h; procedure, shortened: as §2
[18] = system: Enterococcus faecalis; experiment: Antimicrobial activity against multidrug-resistant Enterococcus faecalis H.C. 21944 isolate after 20 hrs by twofold serial dilution technique; conditions: H.C. 21944, 20 h; procedure, shortened: as §3
[19] = system: Bacillus subtilis; experiment: Antimicrobial activity against Bacillus subtilis UFPEDA 16 at 300 ug/disk after 24 hrs by disk diffusion method; conditions: UFPEDA 16, 24 h, read-out: IZ; procedure, shortened: as §1
[20] = system: HEp-2; experiment: Cytotoxicity against human Hep2 cells at 10 ug/mL after 72 hrs by MTT assay; conditions: HEp-2, 72 h, read-out: GI; procedure, shortened: as §4
[21] = system: Enterococcus faecalis; experiment: Antimicrobial activity against multidrug-resistant Enterococcus faecalis H.C. 24962 isolate after 20 hrs by twofold serial dilution technique; conditions: H.C. 24962, 20 h; procedure, shortened: as §3
[22] = system: Enterococcus faecalis; experiment: Antimicrobial activity against multidrug-resistant Enterococcus faecalis H.C. 21752 isolate after 20 hrs by twofold serial dilution technique; conditions: H.C. 21752, 20 h; procedure, shortened: as §3
[23] = system: Escherichia coli; experiment: Antimicrobial activity against Escherichia coli UFPEDA 224 at 300 ug/disk after 24 hrs by disk diffusion method; conditions: UFPEDA 224, 24 h, read-out: IZ; procedure, shortened: as §1
[24] = system: Serratia marcescens; experiment: Antimicrobial activity against Serratia marcescens UFPEDA 398 at 300 ug/disk after 24 hrs by disk diffusion method; conditions: UFPEDA 398, 24 h, read-out: IZ; procedure, shortened: as §1
[25] = system: Staphylococcus aureus; experiment: Antimicrobial activity against Staphylococcus aureus UFPEDA 01 at 300 ug/disk after 24 hrs by disk diffusion method; conditions: UFPEDA 01, 24 h, read-out: IZ; procedure, shortened: as §1
[26] = system: Enterococcus faecalis; experiment: Antimicrobial activity against Enterococcus faecalis UFPEDA 138 after 20 hrs by twofold serial dilution technique; conditions: UFPEDA 138, 20 h; procedure, shortened: as §2
[27] = system: Staphylococcus aureus; experiment: Antimicrobial activity against multidrug-resistant Staphylococcus aureus H.C. 20981 isolate after 20 hrs by twofold serial dilution technique; conditions: H.C. 20981, 20 h; procedure, shortened: as §3
[28] = system: Micrococcus luteus; experiment: Antimicrobial activity against Micrococcus luteus UFPEDA 06 at 300 ug/disk after 24 hrs by disk diffusion method; conditions: UFPEDA 06, 24 h, read-out: IZ; procedure, shortened: as §1
[29] = system: Candida albicans; experiment: Antimicrobial activity against Candida albicans UFPEDA 1007 after 48 hrs by twofold serial dilution technique; conditions: UFPEDA 1007, 48 h; procedure, shortened: as §2
[30] = system: HEp-2; experiment: Cytotoxicity against human Hep2 cells at 5 ug/mL after 72 hrs by MTT assay; conditions: HEp-2, 72 h, read-out: GI; procedure, shortened: as §4
[31] = system: Enterococcus faecalis; experiment: Antimicrobial activity against Enterococcus faecalis UFPEDA 138 at 300 ug/disk after 24 hrs by disk diffusion method; conditions: UFPEDA 138, 24 h, read-out: IZ; procedure, shortened: as §1
[32] = system: Candida albicans; experiment: Antimicrobial activity against Candida albicans UFPEDA 1007 at 300 ug/disk after 48 hrs by disk diffusion method; conditions: UFPEDA 1007, 48 h, read-out: IZ; procedure, shortened: as §1
[33] = system: Micrococcus luteus; experiment: Antimicrobial activity against Micrococcus luteus UFPEDA 06 after 20 hrs by twofold serial dilution technique; conditions: UFPEDA 06, 20 h; procedure, shortened: as §2
[34] = system: HEp-2; experiment: Cytotoxicity against human Hep2 cells at 1.25 ug/mL after 72 hrs by MTT assay; conditions: HEp-2, 72 h, read-out: GI; procedure, shortened: as §4
[35] = system: Staphylococcus aureus; experiment: Antimicrobial activity against multidrug-resistant Staphylococcus aureus H.C. 21036 isolate after 20 hrs by twofold serial dilution technique; conditions: H.C. 21036, 20 h; procedure, shortened: as §3

Row | SMILES | zone of inhibition at 300 µg/disc [1] [mm] | MIC [2] [µg/mL] | MIC [3] [µg/mL] | MIC [4] [µg/mL] | inhibition of growth at 2.5 µg/mL [5] [%] | MIC [6] [µg/mL] | MIC [7] [µg/mL] | inhibition of growth at 2.5 µg/mL [8] [%] | MIC [9] [µg/mL] | MIC [10] [µg/mL] | inhibition of growth at 5 µg/mL [11] [%] | MIC [12] [µg/mL] | zone of inhibition at 300 µg/disc [13] [mm] | inhibition of growth at 1.25 µg/mL [14] [%] | MIC [15] [µg/mL] | inhibition of growth at 10 µg/mL [16] [%] | MIC [17] [µg/mL] | MIC [18] [µg/mL] | zone of inhibition at 300 µg/disc [19] [mm] | inhibition of growth at 10 µg/mL [20] [%] | other results
1 | O=C1NC(=S)/C(=C/c2cc(Cl)cc(Cl)c2Cl)S1 | < 7 | 2 (≈ 6.16 µM) | 4 (≈ 12.3 µM) | 2 (≈ 6.16 µM) | 21.8 | 2 (≈ 6.16 µM) | 32 (≈ 98.6 µM) | 33 | 2 (≈ 6.16 µM) | 4 (≈ 12.3 µM) | 39.7 | 2 (≈ 6.16 µM) | < 7 | 14.2 | 2 (≈ 6.16 µM) | 40.5 | 2 (≈ 6.16 µM) | 4 (≈ 12.3 µM) | < 7 | 23.5 | MIC [21]: 4 µg/mL (≈ 12.3 µM); MIC [22]: 4 µg/mL (≈ 12.3 µM); zone of inhibition at 300 µg/disc [23]: < 7 mm; zone of inhibition at 300 µg/disc [24]: < 7 mm; zone of inhibition at 300 µg/disc [25]: 16 mm; MIC [26]: 2 µg/mL (≈ 6.16 µM); MIC [27]: 2 µg/mL (≈ 6.16 µM); zone of inhibition at 300 µg/disc [28]: 21 mm; MIC [29]: 64 µg/mL (≈ 197 µM); inhibition of growth at 5 µg/mL [30]: 22.8%; zone of inhibition at 300 µg/disc [31]: 19 mm; zone of inhibition at 300 µg/disc [32]: < 7 mm; MIC [33]: 4 µg/mL (≈ 12.3 µM); inhibition of growth at 1.25 µg/mL [34]: 12.6%; MIC [35]: 2 µg/mL (≈ 6.16 µM)
2 | O=C1NC(=S)/C(=C/c2cccc(F)c2)S1 | < 7 | 16 (≈ 66.9 µM) | 4 (≈ 16.7 µM) | 2 (≈ 8.36 µM) | 7.03 | 16 (≈ 66.9 µM) | 32 (≈ 134 µM) | 3.43 | 2 (≈ 8.36 µM) | 8 (≈ 33.4 µM) | 13.1 | 2 (≈ 8.36 µM) | 20 | 2.1 | 16 (≈ 66.9 µM) | 26.8 | 16 (≈ 66.9 µM) | 8 (≈ 33.4 µM) | 20 | 20.9 | MIC [21]: 8 µg/mL (≈ 33.4 µM); MIC [22]: 16 µg/mL (≈ 66.9 µM); zone of inhibition at 300 µg/disc [23]: < 7 mm; zone of inhibition at 300 µg/disc [24]: < 7 mm; zone of inhibition at 300 µg/disc [25]: 28 mm; MIC [26]: 32 µg/mL (≈ 134 µM); MIC [27]: 2 µg/mL (≈ 8.36 µM); zone of inhibition at 300 µg/disc [28]: 27 mm; MIC [29]: 64 µg/mL (≈ 267 µM); inhibition of growth at 5 µg/mL [30]: 19.8%; zone of inhibition at 300 µg/disc [31]: 22 mm; zone of inhibition at 300 µg/disc [32]: 16 mm; MIC [33]: 16 µg/mL (≈ 66.9 µM); inhibition of growth at 1.25 µg/mL [34]: 0.84%; MIC [35]: 2 µg/mL (≈ 8.36 µM)

— ChEMBL document CHEMBL1158358, “Synthesis, antimicrobial and cytotoxic activities of some 5-arylidene-4-thioxo-thiazolidine-2-ones” (Eur J Med Chem, 2009)
